Test results published in ChEMBL document CHEMBL1150800, “Multiple-dose escalation study of the safety, pharmacokinetics, and biologic activity of oral AMD070, a selective CXCR4 receptor inhibitor, in human subjects” (Antimicrob Agents Chemother, 2007).
Values after ≈ are worked out from the molar mass of the structure shown.

What was measured:
[1] = Drug level in fasting healthy human at 50 mg, po administered as single dose after 12 hrs; type: ADME, organism-based; settings: in vivo, read-out: Drug uptake
Method in brief: (§1)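 Healthy male volunteers, three per cohort, one oral dose after 8-h overnight fast, fasting kept until 1 h post-dose. Plasma sampled predose and at 0.5, 1, 1.5, 2, 3, 4, 6, 8, 12, 16, 20, 24 h. Levels by validated HPLC-MS/MS (liquid-liquid extraction, positive-ion electrospray). Noncompartmental analysis, log-linear trapezoidal AUC, summarized per cohort.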

[2] = Oral bioavailability in rat; type: ADME, organism-based; settings: in vivo
[3] = Half life in rat; type: ADME, organism-based; settings: in vivo
[4] = Tmax in fasting healthy human at 100 mg, po administered every 12 hrs; type: ADME, organism-based; settings: in vivo
Method in brief: (§2)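 Six healthy male volunteers per cohort received seven oral doses q12h. Morning doses followed an 8-h fast, with fasting continued until 1 h post-dose. After the final dose (72 h after the first), plasma was sampled pre-dose and at 0.5–24 h, and assayed by validated HPLC-MS/MS. Tmax came from individual noncompartmental analysis, summarized per cohort.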

Homo sapiens [5] = assay: AUC ( 0 to infinity) in fasting healthy human at 100 mg, po administered as single dose after 12 hrs; type: ADME, organism-based, Plasma; parameters: dose 100 mg, route oral, time infinity; settings: in vivo; method in brief: as §1
Homo sapiens [6] = assay: Half life in fasting healthy human at 100 mg, po administered every 12 hrs; type: ADME, organism-based; settings: in vivo
Method in brief: (§3)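 Six healthy men per cohort dosed orally q12h for seven doses. Morning doses given after 8-h fast, with fasting until 1 h post-dose. After the final dose (72 h after the first) plasma was sampled predose and 0.5–24 h. Validated HPLC-MS/MS assay. Noncompartmental parameters (log-linear trapezoidal AUC) from all time points, summarized per cohort.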

[7] = Drug level in fasting healthy human at 100 mg, po administered every 12 hrs measured after 72 hrs; type: ADME, organism-based; settings: in vivo, read-out: Drug uptake; method in brief: as §3
[8] = Terminal half life in dog; type: ADME, organism-based, Canis lupus familiaris; settings: in vivo
[9] = Tmax in fasting healthy human at 100 mg, po administered as single dose; type: ADME, organism-based; settings: in vivo; method in brief: as §1
[10] = Drug level in fasting healthy human at 400 mg, po administered as single dose after 12 hrs; type: ADME, organism-based; settings: in vivo, read-out: Drug uptake; method in brief: as §1
Homo sapiens [11] = assay: AUC ( 0 to infinity) in fasting healthy human at 400 mg, po administered as single dose after 12 hrs; type: ADME, organism-based, Plasma; parameters: dose 400 mg, time infinity, route oral; settings: in vivo; method in brief: as §1
[12] = Tmax in fasting healthy human at 400 mg, po administered every 12 hrs; type: ADME, organism-based; settings: in vivo; method in brief: as §2
[13] = Oral bioavailability in dog; type: ADME, organism-based, Canis lupus familiaris; settings: in vivo
Homo sapiens [14] = assay: Half life in fasting healthy human at 400 mg, po administered every 12 hrs; type: ADME, organism-based; settings: in vivo; method in brief: as §3
[15] = Drug level in fasting healthy human at 200 mg, po administered as single dose after 12 hrs; type: ADME, organism-based; settings: in vivo, read-out: Drug uptake; method in brief: as §1
Homo sapiens [16] = assay: Apparent volume of distribution in fasting healthy human at 400 mg, po administered every 12 hrs; type: ADME, organism-based; settings: in vivo; method in brief: as §3
[17] = Tmax in fasting healthy human at 200 mg, po administered as single dose; type: ADME, organism-based; settings: in vivo
Method in brief: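 Healthy male volunteers (cohort C, n=3) took one oral dose after an 8-h overnight fast and kept fasting to 1 h post-dose. Drug was measured by validated HPLC-MS/MS (positive electrospray), and Tmax was taken by noncompartmental analysis of individual curves.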

[18] = test system: Human immunodeficiency virus 1; assay: Antiviral activity against HIV1 NL4.3 in human MT4 cells; type: functional, organism-based; settings: Human immunodeficiency virus 1, MT4
[19] = Drug level in fasting healthy human at 400 mg, po administered every 12 hrs measured after 72 hrs; type: ADME, organism-based; settings: in vivo, read-out: Drug uptake; method in brief: as §3
[20] = Drug level in fasting healthy human at 200 mg, po administered every 12 hrs measured after 84 hrs; type: ADME, organism-based; settings: in vivo, read-out: Drug uptake; method in brief: as §3
[21] = Cmax in fasting healthy human at 400 mg, po administered every 12 hrs; type: ADME, organism-based; parameters: dose 400 mg, route oral; settings: in vivo; method in brief: as §3
[22] = Tmax in fasting healthy human at 200 mg, po administered every 12 hrs; type: ADME, organism-based; settings: in vivo; method in brief: as §2
Homo sapiens [23] = assay: Half life in fasting healthy human at 400 mg, po administered as single dose after 12 hrs; type: ADME, organism-based; settings: in vivo; method in brief: as §1
Homo sapiens [24] = assay: Apparent volume of distribution in fasting healthy human at 100 mg, po administered every 12 hrs; type: ADME, organism-based; settings: in vivo; method in brief: as §3
[25] = Tmax in fasting healthy human at 400 mg, po administered as single dose; type: ADME, organism-based; settings: in vivo
Method in brief: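 Healthy male volunteers, three per cohort, took one oral dose after an 8-h overnight fast and stayed fasting until 1 h post-dose. Tmax came from per-subject noncompartmental analysis, summarized by cohort.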

Homo sapiens [26] = assay: Apparent volume of distribution in fasting healthy human at 200 mg, po administered as single dose after 12 hrs; type: ADME, organism-based; settings: in vivo; method in brief: as §1

A concentration at 12 h [1] of 1.5 ng/mL, a bioavailability [2] of 20% and a half-life [3] of 1.4 h were found for `NCCCCN(Cc1nc2ccccc2[nH]1)[C@H]1CCCc2cccnc21` [MAVORIXAFOR] in this work. The Tmax [4] was 1.7 h, the AUC (Homo sapiens [5]) was 358 ng·h/mL and the t1/2 (Homo sapiens [6]) was 15.9 h. For the same compound, the concentration at 72 h [7] was 6.8 ng/mL, the half-life [8] was 10 h and the Tmax [9] was 1.5 h. It also gave a concentration at 12 h [10] of 44.6 ng/mL, an AUC (Homo sapiens [11]) of 6716 ng·h/mL and a Tmax [12] of 1.8 h. It also gave a bioavailability [13] of 80%, a t1/2 (Homo sapiens [14]) of 12 h and a concentration at 12 h [15] of 11.6 ng/mL. It also gave a Vd (Homo sapiens [16]) of 966 L, a Tmax [17] of 1 h and an EC90 [18] of 0.044 µg/mL (≈ 0.126 µM). The IC50 [18] was 0.0023 µg/mL (≈ 0.00658 µM), the concentration at 72 h [19] was 122 ng/mL and the concentration at 84 h [20] was 33 ng/mL. For the same compound, the Cmax [21] was 2300 ng/mL, the Tmax [22] was 1.8 h and the t1/2 (Homo sapiens [23]) was 11.2 h. For the same compound, the Vd (Homo sapiens [24]) was 2663 L, the Tmax [25] was 1.5 h and the Vd (Homo sapiens [26]) was 2152 L.
